Data from ChEMBL document CHEMBL2046404, “Design, synthesis, and structure-activity correlations of novel dibenzo[b,d]furan, dibenzo[b,d]thiophene, and N-methylcarbazole clubbed 1,2,3-triazoles as potent inhibitors of Mycobacterium tuberculosis” (J Med Chem, 2012).
Values after ≈ are worked out from the molar mass of the structure shown.

What was measured:
[1] = system: Mycobacterium tuberculosis; test: Antitubercular activity against Mycobacterium tuberculosis H37Rv ATCC 27294 after 28 days by agar dilution method; format: functional; conditions: H37Rv ATCC 27294, 672 h
Method in brief: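 Twofold serial dilutions incorporated into Middlebrook 7H11 agar with OADC, final 25–0.78 μg/mL. Inoculum from fresh 7H11/OADC slants, 1 mg/mL wet weight in 0.05% Tween 80 saline diluted 10⁻² (~10⁷ cfu/mL); 5 μL spotted per tube.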

HeLa = test: Cytotoxicity against human HeLa cells after 48 hrs after MTT assay; format: cell-based
Method in brief: (§1)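 Cells grown in DMEM with 10% FBS, 37 °C, 5% CO₂. Seeded in 96-well plates and preincubated 24 h before compound, tested at 1, 10, 100, 1000 μM in triplicate wells, 48 h continuous exposure. MTT (10 μL of 5%) added for 60 min, stain eluted with DMSO, absorbance read at 560 nm. IC50 from dose–response curves versus control; mean ± SD of three experiments.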

DU-145 = test: Cytotoxicity against human DU145 cells after 48 hrs after MTT assay; format: cell-based; conditions: DU-145, 48 h
Method in brief: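 Cells kept in MEM with nonessential amino acids, 1 mM sodium pyruvate, bovine insulin, 10% FBS. Seeded in 96-well plates and preincubated 24 h, then exposed 48 h to 1, 10, 100, 1000 μM in triplicate wells. MTT (10 μL of 5%) for 60 min, DMSO elution, absorbance read at 560 nm. IC50 versus control absorbance; mean ± SD of three experiments.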

SK-N-SH = test: Cytotoxicity against human SK-N-SH cells after 48 hrs after MTT assay; format: cell-based; method in brief: as §1
A549 = test: Cytotoxicity against human A549 cells after 48 hrs after MTT assay; format: cell-based; conditions: A549, 48 h; method in brief: as §1
[2] = Selectivity index ratio of IC50 for human HeLa cells to MIC for Mycobacterium tuberculosis H37Rv ATCC 27294; format: functional
[3] = Selectivity index ratio of IC50 for human A549 cells to MIC for Mycobacterium tuberculosis H37Rv ATCC 27294; format: functional
[4] = Selectivity index ratio of IC50 for human SK-N-SH cells to MIC for Mycobacterium tuberculosis H37Rv ATCC 27294; format: functional
[5] = Selectivity index ratio of IC50 for human DU145 cells to MIC for Mycobacterium tuberculosis H37Rv ATCC 27294; format: functional, DU-145
[6] = system: Mycobacterium tuberculosis; test: Ratio of ethambutol MIC to compound MIC against Mycobacterium tuberculosis H37Rv ATCC 27294; format: functional
[7] = system: Mycobacterium tuberculosis; test: Ratio of pyrazinamide MIC to compound MIC against Mycobacterium tuberculosis H37Rv ATCC 27294; format: functional

Structure (SMILES) | MIC [1] [µM] | IC50 (HeLa) [µM] | IC50 (DU-145) [µM] | IC50 (SK-N-SH) [µM] | IC50 (A549) [µM] | other results
CC(c1ccc2c(c1)c1ccccc1n2C)n1cc(-c2ccccc2)nn1 (stereo unspecified) | 71 (≈ 25 µg/mL) | – | – | – | – | –
CCCc1cn(C(C)c2ccc3c(c2)c2ccccc2n3C)nn1 (stereo unspecified) | 78 (≈ 24.8 µg/mL) | – | – | – | – | –
CCCCc1cn(C(C)c2ccc3c(c2)c2ccccc2n3C)nn1 (stereo unspecified) | 75.3 (≈ 25 µg/mL) | – | – | – | – | –
CCCCCCc1cn(C(C)c2ccc3c(c2)c2ccccc2n3C)nn1 (stereo unspecified) | 70 (≈ 25.2 µg/mL) | – | – | – | – | –
CC(c1ccc2c(c1)c1ccccc1n2C)n1cc(CO)nn1 (stereo unspecified) | 81.7 (≈ 25 µg/mL) | – | – | – | – | –
CC(c1ccc2c(c1)c1ccccc1n2C)n1cc(COCc2ccccc2)nn1 (stereo unspecified) | 63.1 (≈ 25 µg/mL) | – | – | – | – | –
CC(c1ccc2c(c1)c1ccccc1n2C)n1cc(-c2ccccc2[N+](=O)[O-])nn1 (stereo unspecified) | 31.5 (≈ 12.5 µg/mL) | – | – | – | – | –
CC(c1ccc2c(c1)c1ccccc1n2C)n1cc(-c2ccc(C(C)(C)C)cc2)nn1 (stereo unspecified) | 30.6 (≈ 12.5 µg/mL) | – | – | – | – | –
CC(c1ccc2oc3ccccc3c2c1)n1cc(-c2ccccc2)nn1 (stereo unspecified) | 18.4 (≈ 6.24 µg/mL) | – | – | – | – | –
CCCc1cn(C(C)c2ccc3oc4ccccc4c3c2)nn1 (stereo unspecified) | 41 (≈ 12.5 µg/mL) | – | – | – | – | –
CCCCc1cn(C(C)c2ccc3oc4ccccc4c3c2)nn1 (stereo unspecified) | 39.2 (≈ 12.5 µg/mL) | – | – | – | – | –
CCCCCCc1cn(C(C)c2ccc3oc4ccccc4c3c2)nn1 (stereo unspecified) | 18 (≈ 6.25 µg/mL) | – | – | – | – | –
CC(c1ccc2oc3ccccc3c2c1)n1cc(CO)nn1 (stereo unspecified) | 85.3 (≈ 25 µg/mL) | – | – | – | – | –
CC(c1ccc2oc3ccccc3c2c1)n1cc(COCc2ccccc2)nn1 (stereo unspecified) | 65.2 (≈ 25 µg/mL) | – | – | – | – | –
CC(c1ccc2oc3ccccc3c2c1)n1cc(-c2ccccc2[N+](=O)[O-])nn1 (stereo unspecified) | 16.3 (≈ 6.27 µg/mL) | – | – | – | – | –
CC(c1ccc2oc3ccccc3c2c1)n1cc(-c2ccc(C(C)(C)C)cc2)nn1 (stereo unspecified) | 15.8 (≈ 6.25 µg/mL) | – | – | – | – | –
CC(c1ccc2sc3ccccc3c2c1)n1cc(-c2ccccc2)nn1 (stereo unspecified) | 4.4 (≈ 1.56 µg/mL) | 329 | 90 | 291 | 444 | –
CCCc1cn(C(C)c2ccc3sc4ccccc4c3c2)nn1 (stereo unspecified) | 9.75 (≈ 3.13 µg/mL) | 87 | 96 | 93 | 68 | –
CCCCc1cn(C(C)c2ccc3sc4ccccc4c3c2)nn1 (stereo unspecified) | 4.66 (≈ 1.56 µg/mL) | 62 | 107 | 101 | 80 | –
CCCCCCc1cn(C(C)c2ccc3sc4ccccc4c3c2)nn1 (stereo unspecified) | 4.3 (≈ 1.56 µg/mL) | – | – | – | – | –

Structure (SMILES) | MIC [1] [µM] | IC50 (HeLa) [µM] | IC50 (DU-145) [µM] | IC50 (SK-N-SH) [µM] | IC50 (A549) [µM] | other results
CC(c1ccc2sc3ccccc3c2c1)n1cc(CO)nn1 (stereo unspecified) | 20.2 (≈ 6.25 µg/mL) | – | – | – | – | –
CC(c1ccc2sc3ccccc3c2c1)n1cc(COCc2ccccc2)nn1 (stereo unspecified) | 7.84 (≈ 3.13 µg/mL) | 438 | 225 | 103 | 189 | –
CC(c1ccc2sc3ccccc3c2c1)n1cc(-c2ccccc2[N+](=O)[O-])nn1 (stereo unspecified) | 3.9 (≈ 1.56 µg/mL) | 136 | 126 | 386 | 190 | –
CC(c1ccc2sc3ccccc3c2c1)n1cc(-c2ccc(C(C)(C)C)cc2)nn1 (stereo unspecified) | 1.89 (≈ 0.778 µg/mL) | 191 | 105 | 260 | 482 | Ratio [2]: 55; Ratio [3]: 55; Ratio [4]: 55; Ratio [5]: 55; Ratio [6]: 4; Ratio [7]: 26
Cc1ccc(-c2cn(C(C)c3ccc4sc5ccccc5c4c3)nn2)cc1 (stereo unspecified) | 8.48 (≈ 3.13 µg/mL) | 164 | 174 | 32 | 108 | –
CC(c1ccc2sc3ccccc3c2c1)n1cc(CCc2ccccc2)nn1 (stereo unspecified) | 8.17 (≈ 3.13 µg/mL) | 79 | 100 | – | 78 | –
CC(c1ccc2sc3ccccc3c2c1)n1cc(-c2ccc([N+](=O)[O-])cc2)nn1 (stereo unspecified) | 3.9 (≈ 1.56 µg/mL) | 210 | 138 | 30 | 852 | –
CC(c1ccc2sc3ccccc3c2c1)n1cc(-c2ccsc2)nn1 (stereo unspecified) | 34.6 (≈ 12.5 µg/mL) | – | – | – | – | –
COc1ccc2cc(-c3cn(C(C)c4ccc5sc6ccccc6c5c4)nn3)ccc2c1 (stereo unspecified) | 28.7 (≈ 12.5 µg/mL) | – | – | – | – | –
CC(c1ccc2sc3ccccc3c2c1)n1cc(-c2cc3ccccc3c3ccccc23)nn1 (stereo unspecified) | 54.9 (≈ 25 µg/mL) | – | – | – | – | –
CC(c1ccc2sc3ccccc3c2c1)n1cc(-c2ccc(-c3ccccc3)cc2)nn1 (stereo unspecified) | 14.5 (≈ 6.26 µg/mL) | – | – | – | – | –
CC(c1ccc2sc3ccccc3c2c1)n1cc(-c2ccc(Cl)cc2Cl)nn1 (stereo unspecified) | 3.68 (≈ 1.56 µg/mL) | 162 | 150 | 477 | 400 | –
CC(c1ccc2sc3ccccc3c2c1)n1cc(-c2ccc(F)cc2Cl)nn1 (stereo unspecified) | 1.91 (≈ 0.779 µg/mL) | 155 | 147 | 342 | 249 | Ratio [2]: 55; Ratio [3]: 55; Ratio [4]: 55; Ratio [5]: 55; Ratio [6]: 4; Ratio [7]: 26
CC(c1ccc2sc3ccccc3c2c1)n1cc(-c2ccc(Br)cc2F)nn1 (stereo unspecified) | 3.45 (≈ 1.56 µg/mL) | 457 | 222 | 76 | 219 | –
CC(c1ccc2sc3ccccc3c2c1)n1cc(-c2cc(F)ccc2F)nn1 (stereo unspecified) | 3.98 (≈ 1.56 µg/mL) | 96 | 767 | 21 | 272 | –
CC(c1ccc2sc3ccccc3c2c1)n1cc(-c2cc(F)cc(F)c2Cl)nn1 (stereo unspecified) | 12.5 (≈ 5.32 µg/mL) | 116 | 120 | 46 | 507 | –
CC[C@@H](CO)NCCN[C@@H](CC)CO [ETHAMBUTOL] | 7.6 (≈ 1.55 µg/mL) | – | – | – | – | –
NNC(=O)c1ccncc1 [ISONIAZID] | 0.37 (≈ 0.0507 µg/mL) | – | – | – | – | –
NC(=O)c1cnccn1 [PYRAZINAMIDE] | 50.1 (≈ 6.17 µg/mL) | – | – | – | – | –
